Experimental data taken from ChEMBL document CHEMBL1149321, “Synthesis, radiosynthesis, and biological evaluation of carbon-11 and iodine-123 labeled 2beta-carbomethoxy-3beta-[4'-((Z)-2-haloethenyl)phenyl]tropanes: candidate radioligands for in vivo imaging of the serotonin transporter” (J Med Chem, 2004).
Where “and” joins values, the source holds several entries; their conditions need not be identical. Equal entries are not always repeated.

How the values were obtained:
[1] = molecular target: T1, Sodium-dependent dopamine transporter (Homo sapiens, UniProt Q01959); experiment: In vitro binding affinity against human dopamine transporter in dog kidney cell line by using [3H]WIN-35428 as the radiotracer; assay type: cell-based
T1 sequence (Q01959 whole entry): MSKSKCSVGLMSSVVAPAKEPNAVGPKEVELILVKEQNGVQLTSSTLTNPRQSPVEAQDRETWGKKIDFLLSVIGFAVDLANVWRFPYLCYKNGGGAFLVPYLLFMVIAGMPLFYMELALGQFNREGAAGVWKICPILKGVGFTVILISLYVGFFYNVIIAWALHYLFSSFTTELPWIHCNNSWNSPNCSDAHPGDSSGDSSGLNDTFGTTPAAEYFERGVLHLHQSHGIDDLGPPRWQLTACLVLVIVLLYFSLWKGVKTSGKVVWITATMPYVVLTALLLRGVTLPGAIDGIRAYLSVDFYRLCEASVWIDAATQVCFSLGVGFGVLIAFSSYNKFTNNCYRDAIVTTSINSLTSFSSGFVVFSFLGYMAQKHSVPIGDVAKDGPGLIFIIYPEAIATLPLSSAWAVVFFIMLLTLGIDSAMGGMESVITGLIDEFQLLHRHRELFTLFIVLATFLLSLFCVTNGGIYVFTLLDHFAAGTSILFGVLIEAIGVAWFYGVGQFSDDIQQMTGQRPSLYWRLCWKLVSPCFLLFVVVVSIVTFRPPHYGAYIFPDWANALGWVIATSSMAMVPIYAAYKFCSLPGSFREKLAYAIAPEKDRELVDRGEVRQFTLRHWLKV

[2] = molecular target: T2, Sodium-dependent noradrenaline transporter (Homo sapiens, UniProt P23975); experiment: In vitro binding affinity against human norepinephrine transporter in human embryonic kidney cell line by using [3H]-[…] radioligand; assay type: cell-based
T2 sequence (P23975 whole entry): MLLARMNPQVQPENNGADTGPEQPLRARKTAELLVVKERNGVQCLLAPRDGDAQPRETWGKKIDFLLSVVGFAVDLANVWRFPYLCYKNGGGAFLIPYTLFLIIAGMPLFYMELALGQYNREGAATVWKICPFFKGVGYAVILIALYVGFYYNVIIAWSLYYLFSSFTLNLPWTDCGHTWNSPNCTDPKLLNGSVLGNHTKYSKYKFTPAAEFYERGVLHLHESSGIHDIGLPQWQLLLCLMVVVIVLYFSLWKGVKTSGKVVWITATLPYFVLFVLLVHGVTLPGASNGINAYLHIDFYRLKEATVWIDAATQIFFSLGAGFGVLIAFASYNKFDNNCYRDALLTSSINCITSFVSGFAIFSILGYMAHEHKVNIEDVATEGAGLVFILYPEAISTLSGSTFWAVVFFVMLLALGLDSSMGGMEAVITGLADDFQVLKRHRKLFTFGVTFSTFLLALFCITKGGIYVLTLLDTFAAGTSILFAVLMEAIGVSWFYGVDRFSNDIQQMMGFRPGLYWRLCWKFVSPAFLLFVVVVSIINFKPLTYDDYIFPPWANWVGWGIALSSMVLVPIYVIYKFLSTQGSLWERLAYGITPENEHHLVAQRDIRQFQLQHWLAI

[3] = molecular target: Sodium-dependent serotonin transporter (Homo sapiens, UniProt P31645); experiment: biochemical; assay type: cell-based, kidney
Chain of Sodium-dependent serotonin transporter (P31645 whole entry): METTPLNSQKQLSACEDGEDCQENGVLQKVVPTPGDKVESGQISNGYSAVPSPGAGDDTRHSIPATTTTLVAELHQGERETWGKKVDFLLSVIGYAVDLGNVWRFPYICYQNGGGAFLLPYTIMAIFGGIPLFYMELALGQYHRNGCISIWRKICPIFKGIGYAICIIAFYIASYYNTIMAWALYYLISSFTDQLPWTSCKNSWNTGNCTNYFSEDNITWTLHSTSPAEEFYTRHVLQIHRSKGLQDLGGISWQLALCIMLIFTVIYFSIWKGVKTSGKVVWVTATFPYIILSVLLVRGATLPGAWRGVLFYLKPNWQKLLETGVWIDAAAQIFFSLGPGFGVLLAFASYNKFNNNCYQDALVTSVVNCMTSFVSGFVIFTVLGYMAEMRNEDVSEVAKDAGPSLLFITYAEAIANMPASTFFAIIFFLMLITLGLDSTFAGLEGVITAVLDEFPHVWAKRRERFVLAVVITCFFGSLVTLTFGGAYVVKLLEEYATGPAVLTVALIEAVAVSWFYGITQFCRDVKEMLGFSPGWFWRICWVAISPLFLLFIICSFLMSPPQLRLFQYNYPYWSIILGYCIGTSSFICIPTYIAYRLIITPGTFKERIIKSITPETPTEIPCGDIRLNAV

[4] = molecular target: T1, Sodium-dependent dopamine transporter; experiment: In vitro binding affinity against human dopamine transporter in dog kidney cell line by using [125I]RTI-55 as radioligand; assay type: cell-based
In short: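 Membranes of MDCK cells stably expressing hDAT, grown in DMEM/10% FBS/geneticin. […] Competitor 12 concentrations 10⁻¹³–10⁻⁵ M in triplicate; GF/B filtration, gamma counting; Ki as geometric mean of ≥3 assays.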

[5] = molecular target: T2, Sodium-dependent noradrenaline transporter; experiment: In vitro binding affinity against human norepinephrine transporter in human embryonic kidney cell line by using [125I]-RTI-55 radioligand; assay type: cell-based
[6] = molecular target: T1, Sodium-dependent dopamine transporter; experiment: In vitro binding affinity against human dopamine transporter in dog kidney cell line using [125I]RTI-55 as radioligand; assay type: cell-based
[7] = molecular target: T2, Sodium-dependent noradrenaline transporter; experiment: In vitro binding affinity against human norepinephrine transporter in human embryonic kidney cell line using [125I]RTI-55 as radioligand; assay type: cell-based

Structure (SMILES) | Ki [1] [nM] | Ki [2] [nM] | Ki [3] | Ki [4] [nM] | Ki [5] [nM] | Ki [6] [nM] | Ki ([6]; kidney) [nM] | Ki [7] [nM]
CN1C2CCC1C(C(=O)Oc1ccccc1)C(c1ccc(Cl)cc1)C2 (centres undefined) | 5.25 | 242 | 390 nM |  |  |  |  | 
COC(=O)C1C2CCC(CC1c1ccc(C=C(Br)Br)cc1)N2 (centres undefined) |  |  | 0.08 nM | 5.6 | 5.6 |  |  | 
COC(=O)C1C(c2ccc(/C=C\Br)cc2)CC2CCC1N2C (centres undefined) |  |  | 0.08 nM | 3.1 | 111 |  |  | 
COC(=O)C1C2CCC(CC1c1ccc(/C=C\Br)cc1)N2 (centres undefined) |  |  | 0.04 nM | 3.9 | 2.5 |  |  | 
COC(=O)C1C2CCC(CC1c1ccc(I)cc1)N2 (centres undefined) |  | 7.5 | 0.36 nM | 0.69 |  |  |  | 
COC(=O)C1C(c2ccc(C=C(Br)Br)cc2)CC2CCC1N2C (centres undefined) |  |  | 1.35 nM | 6.73 | 161 |  |  | 
COC(=O)C1C(c2ccc(/C=C\I)cc2)CC2CCC1N2C (centres undefined) |  |  | 0.11 nM | 22 | 450 |  |  | 
COC(=O)[C@@H]1C2CC[C@H](C[C@@H]1c1ccc(I)cc1)N2C |  | 36 | 4.2 nM | 1.3 |  |  |  | 
COC(=O)C1C2CCC(CC1c1ccc(/C=C\I)cc1)N2 (centres undefined) |  |  | 0.05 nM and 0.04 nM (2×) | 3.5 |  | 15 | 15 | 24
